Test results reported in ChEMBL document CHEMBL1157419, “Bioactive isocoumarins isolated from the endophytic fungus Microdochium bolleyi” (2008).

How the values were obtained:
Escherichia coli = assay: Antimicrobial activity against Escherichia coli by agar diffusion method; assay type: functional
How it was run: (§1)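 Test substance dissolved in acetone at 1 mg/mL, and 50 µL (50 µg) applied to a sterile 9 mm filter disk. Disk placed on NB agar, then sprayed with a suspension of the test bacterium (E. coli Gram-negative; B. megaterium Gram-positive). Acetone run as a solvent control.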

Priestia megaterium = assay: Antimicrobial activity against Bacillus megaterium by agar diffusion method; assay type: functional; how it was run: as §1
Microbotryum violaceum = assay: Antimicrobial activity against Microbotryum violaceum by agar diffusion method; assay type: functional
How it was run: (§2)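 Test substance dissolved in acetone at 1 mg/mL, and 50 µL (50 µg) pipetted onto a sterile 9 mm filter disk. Disk laid on MPY agar, then sprayed with a suspension of the fungus M. violaceum or the alga C. fusca. Acetone tested as a solvent control.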

[Chlorella] fusca = Antimicrobial activity against Chlorella fusca by agar diffusion method; assay type: functional, Scenedesmus fuscus; how it was run: as §2

## COc1cc2c(c(O)c1OC)C(=O)O[C@@H]1C[C@H](C[C@H](C)O)O[C@H]21
Escherichia coli
  inhibition zone (IZ): 8 mm
Priestia megaterium
  inhibition zone (IZ): 6 mm
Microbotryum violaceum
  inhibition zone (IZ): 9 mm
[Chlorella] fusca
  inhibition zone (IZ): 10 mm

## COc1cc2c(c(O)c1OC)C(=O)O[C@@H]1C[C@H](C[C@@H](C)O)O[C@H]21
Escherichia coli
  inhibition zone (IZ): 0 mm
Priestia megaterium
  inhibition zone (IZ): 0 mm
Microbotryum violaceum
  inhibition zone (IZ): 7 mm
[Chlorella] fusca
  inhibition zone (IZ): 6 mm

## CCC[C@@H](O)C[C@H]1OC(=O)c2c(cc(OC)c(OC)c2O)[C@H]1O
Escherichia coli
  inhibition zone (IZ): 10 mm
Priestia megaterium
  inhibition zone (IZ): 7 mm
Microbotryum violaceum
  inhibition zone (IZ): 9 mm
[Chlorella] fusca
  inhibition zone (IZ): 10 mm

## C[C@@H]1C[C@@H]([C@H](O)CC2CC(=O)NC(=O)C2)C(=O)[C@@H](C)C1 [CYCLOHEXIMIDE]
Escherichia coli
  inhibition zone (IZ): 0 mm
Priestia megaterium
  inhibition zone (IZ): 0 mm
Microbotryum violaceum
  inhibition zone (IZ): 35 mm
[Chlorella] fusca
  inhibition zone (IZ): 50 mm

## CCC[C@H]1C[C@H]2OC(=O)c3c(cc(OC)c(OC)c3O)[C@H]2O1 [MONOCERIN]
Escherichia coli
  inhibition zone (IZ): 10 mm
Priestia megaterium
  inhibition zone (IZ): 6 mm
Microbotryum violaceum
  inhibition zone (IZ): 23 mm
[Chlorella] fusca
  inhibition zone (IZ): 8 mm

## CN(C)[C@@H]1C(O)=C(C(N)=O)C(=O)[C@@]2(O)C(O)=C3C(=O)c4c(O)cccc4[C@@](C)(O)[C@H]3C[C@@H]12 [TETRACYCLINE]
Escherichia coli
  inhibition zone (IZ): 18 mm
Priestia megaterium
  inhibition zone (IZ): 18 mm
Microbotryum violaceum
  inhibition zone (IZ): 10 mm
[Chlorella] fusca
  inhibition zone (IZ): 0 mm

## NYSTATIN
Escherichia coli
  inhibition zone (IZ): 0 mm
Priestia megaterium
  inhibition zone (IZ): 0 mm
Microbotryum violaceum
  inhibition zone (IZ): 0 mm
[Chlorella] fusca; Scenedesmus fuscus
  inhibition zone (IZ): 20 mm
